In publication PMC4245161 (ACS Chemical Biology, 2014):

Experiments:
[1] = tested on: GFP transcript in LDR cells; type: cell-based, mouse; conditions: 200 nM, 24 h, relative to DMSO-treated cells
[2] = tested on: acetylated H3 at the CMV promoter in LDR cells; test: Chromatin immunoprecipitation of acetylated H3 at the CMV promoter; type: cell-based, mouse; conditions: 250 ng/mL, 24 h
How it was run: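 LDR cells (C127 mouse mammary line carrying a silenced CMV-GFP reporter; DMEM, 10% heat-inactivated FBS) treated with test compound at 250 ng/mL or DMSO vehicle (24 h per legend; overnight per methods). Formaldehyde cross-linking, then ChIP by standard protocol with anti-acetylated H3 antibody. After cross-link reversal, PCR with CMV-promoter primers run on a gel. Controls were a no-antibody background and 10% input.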

SMILES: CC(/C=C/C(=O)NO)=C\[C@@H](C)C(=O)c1ccc(N(C)C)cc1 [Trichostatin A]
- induction of GFP transcripts [1]: at least 5 fold
- histone acetylation at the CMV promoter (ChIP) [2]: markedly increases
